Results as given in ChEMBL document CHEMBL1132408, “Novel lipoamino acid- and liposaccharide-based system for peptide delivery: application for oral administration of tumor-selective somatostatin analogues” (J Med Chem, 1999).

Legend:
Type in all cases: functional, Homo sapiens
A-431 [1] = assay: (§1) The compound was tested in vitro for antiproliferative activity against A431 tumor cell lines; parameters: concentration or dose not given beside the values
How it was run: (§2)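 Human tumor cell lines were exposed to the conjugates for 24 h at 50 µg/mL. Surviving cells converted the tetrazolium salt MTT to formazan, and OD was read at 570 nm. Values are percent inhibition relative to untreated cells (0%), given as the mean ± SD of at least three parallels. The methods also list 20, 50 and 100 µg/mL and 24 or 48 h exposures.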

Faza 967 cell clone 2/T1 = assay: The compound was tested in vitro for antiproliferative activity against Faza 967 clone2/T1 tumor cell lines; parameters: concentration or dose not given beside the values
A2058 = assay: The compound was tested in vitro for antiproliferative activity against A2058 tumor cell lines; parameters: concentration or dose not given beside the values; how it was run: as §2
Faza 967 clone 2 = assay: The compound was tested in vitro for antiproliferative activity against Faza 967 clone2 tumor cell lines; parameters: concentration or dose not given beside the values
HT-29 = assay: The compound was tested in vitro for antiproliferative activity against HT-29 tumor cell lines; parameters: concentration or dose not given beside the values; how it was run: as §2
PC-3 = assay: The compound was tested in vitro for antiproliferative activity against PC3 tumor cell lines; how it was run: as §2
SW-620 = assay: The compound was tested in vitro for antiproliferative activity against […] tumor cell lines; how it was run: as §2
A-431 [2] = assay: as §1; how it was run: as §2

SMILES	Inhibition (A-431 [1]) [%]	Inhibition (Faza 967 cell clone 2/T1) [%]	Inhibition (A2058) [%]	Inhibition (Faza 967 clone 2) [%]	Inhibition (HT-29) [%]	Inhibition (PC-3) [%]	Inhibition (SW-620) [%]	Inhibition (A-431 [2]) [%]
CCCCCCCCCCC(N)C(=O)N[C@H](Cc1ccccc1)C(=O)N[C@@H](CSCNC(C)=O)C(=O)N[C@H](C(=O)N[C@H](Cc1c[nH]c2ccccc12)C(=O)N[C@@H](CCCCN)C(=O)N[C@@H](CSCNC(C)=O)C(=O)N[C@H](C(=O)NC1OC(C(N)=O)C(O)C(O)C1O)[C@@H](C)O)c1ccc(O)cc1 (some centres not stated)	50	29	80	19	36			
CC(=O)NCSC[C@H](NC(=O)[C@H](N)Cc1ccccc1)C(=O)N[C@H](C(=O)N[C@H](Cc1c[nH]c2ccccc12)C(=O)N[C@@H](CCCCN)C(=O)N[C@@H](CSCNC(C)=O)C(=O)N[C@H](C(=O)NC1OC(C(N)=O)C(O)C(O)C1O)[C@@H](C)O)c1ccc(O)cc1 (some centres not stated)	90	90	88	93	85			
CCCCCCCCCCCCC(NC(=O)CCC(=O)NC1OC(O)C(O)C(O)C1O)C(=O)N[C@H](Cc1ccccc1)C(=O)N[C@H]1CSSC[C@@H](C(=O)N[C@H](C(N)=O)[C@@H](C)O)NC(=O)[C@H](CCCCN)NC(=O)[C@@H](Cc2c[nH]c3ccccc23)NC(=O)[C@H](c2ccc(O)cc2)NC1=O (some centres not stated)			100		30	55		
CCCCCCCCC(N)C(=O)NC(CCCCCCCC)C(=O)N[C@H](Cc1ccccc1)C(=O)N[C@@H](CSCNC(C)=O)C(=O)N[C@H](C(=O)N[C@H](Cc1c[nH]c2ccccc12)C(=O)N[C@@H](CCCCN)C(=O)N[C@@H](CSCNC(C)=O)C(=O)N[C@H](C(N)=O)[C@@H](C)O)c1ccc(O)cc1 (some centres not stated)		95	68	96	60			
CCCCCCCCCCCCC(N)C(=O)N[C@H](Cc1ccccc1)C(=O)N[C@@H](CSCNC(C)=O)C(=O)N[C@H](C(=O)N[C@H](Cc1c[nH]c2ccccc12)C(=O)N[C@@H](CCCCN)C(=O)N[C@@H](CSCNC(C)=O)C(=O)N[C@H](C(=O)NC1OC(C(N)=O)C(O)C(O)C1O)[C@@H](C)O)c1ccc(O)cc1 (some centres not stated)	10	17	2	23	18			
CCCCCCCCCCCCCCCCC(N)C(=O)N[C@H](Cc1ccccc1)C(=O)N[C@@H](CSCNC(C)=O)C(=O)N[C@H](C(=O)N[C@H](Cc1c[nH]c2ccccc12)C(=O)N[C@@H](CCCCN)C(=O)N[C@@H](CSCNC(C)=O)C(=O)N[C@H](C(N)=O)[C@@H](C)O)c1ccc(O)cc1 (some centres not stated)	83	88	60	93	20			
CCCCCCCCCCCCCCCCCCC(N)C(=O)N[C@H](Cc1ccccc1)C(=O)N[C@@H](CSCNC(C)=O)C(=O)N[C@H](C(=O)N[C@H](Cc1c[nH]c2ccccc12)C(=O)N[C@@H](CCCCN)C(=O)N[C@@H](CSCNC(C)=O)C(=O)N[C@H](C(N)=O)[C@@H](C)O)c1ccc(O)cc1 (some centres not stated)		87	34	71	50			
CCCCCCCCCCC(N)C(=O)N[C@H](Cc1ccccc1)C(=O)N[C@H]1CSSC[C@@H](C(=O)N[C@H](C(N)=O)[C@@H](C)O)NC(=O)[C@H](CCCCN)NC(=O)[C@@H](Cc2c[nH]c3ccccc23)NC(=O)[C@H](c2ccc(O)cc2)NC1=O (some centres not stated)						5	65	
CC(=O)NCSC[C@H](NC(=O)[C@H](N)Cc1ccccc1)C(=O)N[C@H](C(=O)N[C@H](Cc1c[nH]c2ccccc12)C(=O)N[C@@H](CCCCN)C(=O)N[C@@H](CSCNC(C)=O)C(=O)N[C@H](C(N)=O)[C@@H](C)O)c1ccc(O)cc1	34	0	30	10	80			
CCCCCCCCCCCCC(N[C@H](Cc1ccccc1)C(=O)N[C@@H](CSCNC(C)=O)C(=O)N[C@H](C(=O)N[C@H](Cc1c[nH]c2ccccc12)C(=O)N[C@@H](CCCCN)C(=O)N[C@@H](CSCNC(C)=O)C(=O)N[C@H](C(N)=O)[C@@H](C)O)c1ccc(O)cc1)C(=O)NC1OC(O)C(O)C(O)C1O (some centres not stated)	32	50	62	61	39			
CCCCCCCCC(N)C(=O)N[C@H](Cc1ccccc1)C(=O)N[C@H]1CSSC[C@@H](C(=O)N[C@H](C(N)=O)[C@@H](C)O)NC(=O)[C@H](CCCCN)NC(=O)[C@@H](Cc2c[nH]c3ccccc23)NC(=O)[C@H](c2ccc(O)cc2)NC1=O (some centres not stated)						42	95	
CCCCCCCCC(NC(=O)[C@@H](NC(=O)[C@H](CSCNC(C)=O)NC(=O)[C@H](CCCCN)NC(=O)[C@@H](Cc1c[nH]c2ccccc12)NC(=O)[C@@H](NC(=O)[C@H](CSCNC(C)=O)NC(=O)[C@H](N)Cc1ccccc1)c1ccc(O)cc1)[C@@H](C)O)C(=O)NCC(=O)O (some centres not stated)	76	90	97	92	93			
C[C@@H](O)[C@H](NC(=O)C1CSSCC(NC(=O)[C@H](N)Cc2ccccc2)C(=O)N[C@@H](c2ccc(O)cc2)C(=O)NC(Cc2c[nH]c3ccccc23)C(=O)N[C@@H](CCCCN)C(=O)N1)C(N)=O (single isomer, unassigned)		100	96	100	76	90	90	100
CCCCCCCCCCC(N)C(=O)NCC(=O)NCC(=O)N[C@H](Cc1ccccc1)C(=O)N[C@H]1CSSC[C@@H](C(=O)N[C@H](C(N)=O)[C@@H](C)O)NC(=O)[C@H](CCCCN)NC(=O)[C@@H](Cc2c[nH]c3ccccc23)NC(=O)[C@H](c2ccc(O)cc2)NC1=O (some centres not stated)	48	43	35	33	50			
